# Test results published in ChEMBL document CHEMBL1154249, “Semisynthesis and biological evaluation of abietane-type diterpenes. Revision of the structure of rosmaquinone” (J Nat Prod, 2009).
# What was measured:
# MCF7 [1] = test: Cytotoxicity against human […] cells at exponential phase of growth after 48 hrs by MTT assay; format: functional, cell-based
# Procedure, shortened: (§1)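 Monolayers grown in DMEM with 5% fetal calf serum and penicillin-streptomycin at 37 °C, 5% CO2. 2×10^4 cells/well in lag or log phase were exposed for 48 h to a concentration series of compounds predissolved in DMSO. MTT formazan was dissolved in DMSO and read at 550 nm. IC50 taken from the curve; three independent experiments.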
# Bacillus cereus = test: Antibacterial activity against Bacillus cereus ATCC 21772 after 24 hrs by broth dilution assay; format: functional
# HEp-2 [2] = test: Cytotoxicity against human Hep2 cells at lag phase of growth after 48 hrs by MTT assay; format: functional, cell-based; procedure, shortened: as §1
# HeLa [3] = test: Cytotoxicity against human HeLa cells at lag phase of growth after 48 hrs by MTT assay; format: functional, cell-based; procedure, shortened: as §1
# Escherichia coli = test: Antibacterial activity against Escherichia coli ATCC 9637 after 24 hrs by broth dilution assay; format: functional; conditions: ATCC 9637, 24 h
# Procedure, shortened: (§2)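 Microdilution in nutrient broth at 37 °C, about (1-5) × 10^5 cfu/mL inoculum, compounds in DMSO (≤1% v/v, matched DMSO controls), in triplicate. Growth followed by OD550. Wells without visible growth after 24 h on a rotary shaker were subcultured in duplicate onto nutrient agar and colonies counted after overnight incubation. MIC is the lowest concentration inhibiting growth at 24 h.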
# Salmonella = test: Antibacterial activity against Salmonella CECT 4569 after 24 hrs by broth dilution assay; format: functional; conditions: CECT 4569, 24 h; procedure, shortened: as §2
# A549 [4] = test: Cytotoxicity against human A549 cells at exponential phase of growth after 48 hrs by MTT assay; format: functional, cell-based; procedure, shortened: as §1
# HeLa [5] = test: Cytotoxicity against human HeLa cells at exponential phase of growth after 48 hrs by MTT assay; format: functional, cell-based; procedure, shortened: as §1
# HEp-2 [6] = test: Cytotoxicity against human Hep2 cells at exponential phase of growth after 48 hrs by MTT assay; format: functional, cell-based; procedure, shortened: as §1
# [7] = test system: Mycolicibacterium smegmatis; test: Antibacterial activity against Mycobacterium smegmatis ATCC 19420 after 48 hrs by broth dilution assay; format: functional; conditions: ATCC 19420, 48 h
# Procedure, shortened: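 Brain heart infusion broth with 0.06% Tween 80, 37 °C on a rotary shaker, inoculum about (1-5) × 10^5 cfu/mL, DMSO ≤1% v/v with matched controls, in triplicate. OD550 monitored.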
# Bacillus subtilis = test: Antibacterial activity against Bacillus subtilis ATCC 6051 after 24 hrs by broth dilution assay; format: functional
# Proteus mirabilis = test: Antibacterial activity against Proteus mirabilis CECT 170 after 24 hrs by broth dilution assay; format: functional; conditions: CECT 170, 24 h; procedure, shortened: as §2
# [8] = test system: Staphylococcus epidermidis; test: Antibacterial activity against Staphylococcus epidermidis ATCC 14990 after 24 hrs by broth dilution assay; format: functional; procedure, shortened: as §2
# Pseudomonas aeruginosa = test: Antibacterial activity against Pseudomonas aeruginosa AK958 after 24 hrs by broth dilution assay; format: functional; conditions: AK958, 24 h; procedure, shortened: as §2
# Staphylococcus aureus = test: Antibacterial activity against Staphylococcus aureus ATCC 6538 after 24 hrs by broth dilution assay; format: functional
# Vero [9] = test: Cytotoxicity against african green monkey Vero cells at lag phase of growth after 48 hrs by MTT assay; format: cell-based, Chlorocebus sabaeus; procedure, shortened: as §1
# Enterococcus faecalis = test: Antibacterial activity against Enterococcus faecalis ATCC 29212 after 24 hrs by broth dilution assay; format: functional; conditions: ATCC 29212, 24 h
# Procedure, shortened: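 Microdilution in brain heart infusion broth, shaken at 37 °C, about (1-5) × 10^5 cfu/mL start, DMSO ≤1% v/v with matched controls, in triplicate. OD550 read. Clear wells at 24 h were subcultured in duplicate onto brain heart infusion agar and counted after overnight incubation. MIC is the lowest concentration giving growth inhibition.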
# MCF7 [10] = test: Cytotoxicity against human MCF7 cells at lag phase of growth after 48 hrs by MTT assay; format: functional, cell-based; procedure, shortened: as §1
# Candida albicans = test: Antibacterial activity against Candida albicans CECT 1039 after 24 hrs by broth dilution assay
# Vero [11] = test: Cytotoxicity against african green monkey Vero cells at exponential phase of growth after 48 hrs by MTT assay; format: cell-based, Chlorocebus sabaeus; procedure, shortened: as §1
# A549 [12] = test: Cytotoxicity against human A549 cells at lag phase of growth after 48 hrs by MTT assay; format: functional, cell-based; procedure, shortened: as §1
# [13] = Homo sapiens, HEp-2, 48 h, read-out: IC50
# [14] = Homo sapiens, HeLa, 48 h, read-out: IC50
# [15] = Chlorocebus sabaeus, Vero, 48 h, read-out: IC50
# [16] = Homo sapiens, MCF7, 48 h, read-out: IC50
# [17] = Homo sapiens, A549, 48 h, read-out: IC50
SMILES,MIC (Escherichia coli) [µg/mL],MIC (Salmonella) [µg/mL],MIC [7] [µg/mL],MIC (Bacillus subtilis) [µg/mL],MIC (Proteus mirabilis) [µg/mL],MIC [8] [µg/mL],MIC (Pseudomonas aeruginosa) [µg/mL],MIC (Staphylococcus aureus) [µg/mL],MIC (Enterococcus faecalis) [µg/mL],MIC (Candida albicans) [µg/mL],IC50 (MCF7 [1]; mcf7),MI50 (Bacillus cereus) [µg/mL],IC50 (HEp-2 [2]; hep-2),IC50 (HeLa [3]; hela),IC50 (A549 [4]; a549),IC50 (HeLa [5]; hela),IC50 (HEp-2 [6]; hep-2),IC50 (Vero [9]; vero),IC50 (MCF7 [10]; mcf7),IC50 (Vero [11]; vero),also measured
COc1c(C(C)C)cc2c(c1OC)[C@@]13CCCC(C)(C)[C@@H]1[C@H](OC3=O)[C@@H]2OCc1ccccc1,> 40,> 40,> 40,>40,> 40,>40,> 40,>40,> 40,>40,Not Active,>40,Not Active,Not Active,Not Active,Not Active,Not Active,Not Active,Not Active,Not Active,IC50 (A549 [12]; a549): Not Active
CC(C)c1cc2c(c(O)c1O)[C@@]1(C(=O)O)CCCC(C)(C)[C@@H]1C[C@H]2Sc1ccccc1,–,–,–,–,–,–,–,–,–,–,–,–,–,–,–,–,–,–,–,–,IC50 (HEp-2 [2]; [13]): 15.2 µM; IC50 (HeLa [3]; [14]): 4.8 µM; IC50 (HeLa [5]; [14]): 11.1 µM; IC50 (HEp-2 [6]; [13]): 18.9 µM; IC50 (Vero [9]; [15]): 6.1 µM; IC50 (Vero [11]; [15]): 21.1 µM
CC(C)C1=CC2=C(C(=O)C1=O)[C@@]13CCCC(C)(C)[C@@H]1[C@@H](O)[C@@H]2OC3=O [ISOROSMAQUINONE],–,–,–,–,–,–,–,–,–,–,–,–,–,–,–,–,–,–,–,–,IC50 (HEp-2 [2]; [13]): 39.5 µM; IC50 (HeLa [3]; [14]): 25 µM; IC50 (HeLa [5]; [14]): 30.8 µM; IC50 (HEp-2 [6]; [13]): 39.2 µM; IC50 (Vero [9]; [15]): > 60 µM; IC50 (Vero [11]; [15]): > 60 µM
Sc1ncnc2nc[nH]c12 [MERCAPTOPURINE ANHYDROUS],–,–,–,–,–,–,–,–,–,–,–,–,–,–,–,–,–,–,–,–,IC50 (MCF7 [1]; [16]): 5.8 µM; IC50 (HEp-2 [2]; [13]): 431 µM; IC50 (HeLa [3]; [14]): 2.9 µM; IC50 (A549 [4]; [17]): 49.3 µM; IC50 (HeLa [5]; [14]): 4.1 µM; IC50 (HEp-2 [6]; [13]): 318 µM; IC50 (A549 [12]; [17]): 47 µM; IC50 (Vero [9]; [15]): 67.5 µM; IC50 (MCF7 [10]; [16]): 1.4 µM; IC50 (Vero [11]; [15]): 119 µM

# Now from value to compound, other results behind:
MIC (Escherichia coli) [µg/mL],MIC (Salmonella) [µg/mL],MIC [7] [µg/mL],MIC (Bacillus subtilis) [µg/mL],MIC (Proteus mirabilis) [µg/mL],MIC [8] [µg/mL],MIC (Pseudomonas aeruginosa) [µg/mL],MIC (Staphylococcus aureus) [µg/mL],MIC (Enterococcus faecalis) [µg/mL],MIC (Candida albicans) [µg/mL],SMILES,IC50 (MCF7 [1]; mcf7),MI50 (Bacillus cereus) [µg/mL],IC50 (HEp-2 [2]; hep-2),IC50 (HeLa [3]; hela),IC50 (A549 [4]; a549),IC50 (HeLa [5]; hela),IC50 (HEp-2 [6]; hep-2),IC50 (Vero [9]; vero),IC50 (MCF7 [10]; mcf7),IC50 (Vero [11]; vero),also measured
> 40,> 40,> 40,>40,> 40,>40,> 40,>40,> 40,>40,COc1c2c(c(O)c3c1[C@@H](C)CO3)[C@@]13CCCC(C)(C)[C@@H]1C[C@@H]2OC3=O,Not Active,>40,Not Active,Not Active,Not Active,Not Active,Not Active,Not Active,Not Active,Not Active,–
> 40,> 40,> 40,>40,> 40,>40,> 40,>40,> 40,>40,COC(=O)C1=C(/C=C(\C(=O)OC)C(C)C)[C@@H]2C[C@H]3C(C)(C)CCC[C@]13C(=O)O2,Not Active,>40,Not Active,Not Active,Not Active,Not Active,Not Active,Not Active,Not Active,Not Active,–
> 40,> 40,> 40,–,> 40,–,> 40,–,> 40,–,CO/N=C(\C(=O)N[C@@H]1C(=O)N2C(C(=O)O)=C(COC(C)=O)CS[C@H]12)c1csc(N)n1 [CEFOTAXIME],–,–,–,–,–,–,–,–,–,–,"MIC (Bacillus cereus; Bacillus cereus, ATCC 21772, 24 h): 10 µg/mL; MIC (Bacillus subtilis; Bacillus subtilis, ATCC 6051, 24 h, read-out: MIC): 8 µg/mL; MIC ([8]; Staphylococcus epidermidis, ATCC 14990, 24 h, read-out: MIC): 2.5 µg/mL; MIC (Staphylococcus aureus; Staphylococcus aureus, ATCC 6538, 24 h, read-out: MIC): 1.25 µg/mL"
